Experimental data taken from ChEMBL document CHEMBL1130435, “Synthesis and antitumor activity of duocarmycin derivatives: A-ring pyrrole compounds bearing cinnamoyl groups” (J Med Chem, 1997).

Key:
HeLa [1] = assay: In vitro anticellular activity expressed as inhibitory concentration for the growth of HeLa S3 cells for a period of 72 hour; format: functional, cell-based; settings: Homo sapiens
Method in brief: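 HeLa S3 cells, 2 × 10^4 per well, precultured 24 h at 37 °C in 5% CO2, then exposed continuously to compound for 72 h. Cells detached with PBS(–) containing 0.05% trypsin and 0.02% EDTA and counted electronically. IC50 is the concentration giving 50% inhibition of cell growth.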

HeLa [2] = assay: In vitro anticellular activity expressed as inhibitory concentration for the growth of human uterine cervix carcinoma HeLa S3 cells for a period of 1 hour; format: functional, cell-based
Method in brief: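 HeLa S3 cells seeded at 2 × 10^4/well and precultured 24 h at 37 °C, 5% CO2. Pulse exposure: compound for 1 h, washed with Ca/Mg-free PBS, then grown 71 h in fresh medium. Cells detached with 0.05% trypsin/0.02% EDTA in PBS and counted electronically. IC50 is the concentration giving 50% growth inhibition.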

Mus musculus [3] = assay: Treated/Control value was measured in mice(implanted subcutaneously with sarcoma 180 cells) at the dose of 4 mg/kg; format: functional
Method in brief: (§1)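 Adult male ddY mice, five per group, implanted sc at the axillary region with passaged sarcoma 180 cells. Drug given iv starting 1 day after inoculation. Tumor length and width measured; volume = length × width²/2. T/C is mean tumor volume of treated over control. Effective if T/C ≤42% with Mann–Whitney U p < 0.05.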

Mus musculus [4] = assay: Treated/Control value was measured in mice(implanted subcutaneously with sarcoma 180 cells) at the dose of 8 mg/kg; format: functional; method in brief: as §1
Mus musculus [5] = assay: Treated/Control value was measured in mice(implanted subcutaneously with sarcoma 180 cells) at the dose of 2 mg/kg; format: functional; method in brief: as §1
Mus musculus [6] = assay: Treated/Control value was measured in mice(implanted subcutaneously with sarcoma 180 cells) at the dose of 0.13 mg/kg; format: functional; method in brief: as §1

Structure (SMILES)	IC50 (HeLa [1])	IC50 (HeLa [2])	T/C (Mus musculus [3])	T/C (Mus musculus [4])	T/C (Mus musculus [5])	T/C (Mus musculus [6])
C=CCOc1ccc(/C=C/C(=O)N2C[C@H]3C[C@@]34C2=CC(=O)c2[nH]c(C)c(C(=O)OC)c24)cc1	7.5 nM	39 nM				
COC(=O)c1c(C)[nH]c2c1[C@@]13C[C@@H]1CN(C(=O)/C=C/c1ccc(OC)cc1)C3=CC2=O	0.94 nM	7 nM				
CCCCCOc1ccc(/C=C/C(=O)N2C[C@H]3C[C@@]34C2=CC(=O)c2[nH]c(C)c(C(=O)OC)c24)cc1	50 nM	> 100 nM				
COC(=O)c1c(C)[nH]c2c1C1C(=CC2OC(=O)N2CCN(C)CC2)N(C(=O)/C=C/c2ccc(OC)cc2)C[C@H]1CBr.Cl (some centres undefined)	37 nM	1800 nM	0.2			
COC(=O)c1c(C)[nH]c2c1C1C(=CC2OC(=O)N2CCN(CC(=O)NC(C)C)CC2)N(C(=O)/C=C/c2ccc(OC)cc2)C[C@H]1CBr.Cl (some centres undefined)	61 nM	1200 nM		0.12		
COC(=O)c1c(C)[nH]c2c1C1C(=CC2OC(=O)N2CCN(C)CC2)N(C(=O)/C=C/c2ccc(OC)c(N(C)C)c2)C[C@H]1CBr.Cl (some centres undefined)	52 nM	430 nM			0.13	
COC(=O)c1c(C)[nH]c2c1[C@@]13C[C@@H]1CN(C(=O)/C=C/c1ccc(OC)c(OCCCN)c1)C3=CC2=O	1.4 nM	5.9 nM				
COC(=O)c1c(C)[nH]c2c1[C@@]13C[C@@H]1CN(C(=O)/C=C/c1ccc(N)cc1)C3=CC2=O	2.6 nM	32 nM				
COC(=O)c1c(C)[nH]c2c1C1C(=CC2OC(=O)N(C)C)N(C(=O)/C=C/c2ccc(OC)c(OCC(=O)O)c2)C[C@H]1CBr (some centres undefined)	> 1000 nM	10000 nM	0.72			
COC(=O)c1c(C)[nH]c2c1[C@@]13C[C@@H]1CN(C(=O)/C=C/c1ccc(C)cc1)C3=CC2=O	2.3 nM	33 nM				
COC(=O)COc1cc(/C=C/C(=O)N2C[C@H]3C[C@@]34C2=CC(=O)c2[nH]c(C)c(C(=O)OC)c24)ccc1OC	0.86 nM	1.3 nM				
COC(=O)c1c(C)[nH]c2c1C1C(=CC2OC(=O)N2CCN(C)CC2)N(C(=O)/C=C/c2ccc(OC)c(OCCCN)c2)C[C@H]1CBr.Cl (some centres undefined)	30 nM	290 nM				0.77
COC(=O)c1c(C)[nH]c2c1[C@@]13C[C@@H]1CN(C(=O)/C=C/c1ccc(OC)c(OCC(=O)OC(C)(C)C)c1)C3=CC2=O	2.3 nM	7.4 nM				
CCN(CC)c1cc(/C=C/C(=O)N2C[C@@H](CBr)C3C2=CC(OC(=O)N2CCN(C)CC2)c2[nH]c(C)c(C(=O)OC)c23)ccc1OC.Cl (some centres undefined)	280 nM	2100 nM		0.2		
COC(=O)c1c(C)[nH]c2c1[C@@]13C[C@@H]1CN(C(=O)/C=C/c1ccc(OC)c(N)c1)C3=CC2=O	0.53 nM	2.1 nM				
COC(=O)c1c(C)[nH]c2c1C1C(=CC2OC(=O)N2CCN(C)CC2)N(C(=O)/C=C/c2ccc(OC)c(N)c2)C[C@H]1CBr.Cl (some centres undefined)	30 nM	290 nM		0.39		
COC(=O)c1c(C)[nH]c2c1[C@@]13C[C@@H]1CN(C(=O)/C=C/c1ccc(OC)c(OCCCN(C)C)c1)C3=CC2=O	1.6 nM	3 nM				
COC(=O)c1c(C)[nH]c2c1C1C(=CC2OC(=O)N2CCC(N3CCCCC3)CC2)N(C(=O)/C=C/c2ccc(OC)cc2)C[C@H]1CBr.Cl (some centres undefined)	224 nM	1000 nM	0.17			
CCN(CC)c1cc(/C=C/C(=O)N2C[C@H]3C[C@@]34C2=CC(=O)c2[nH]c(C)c(C(=O)OC)c24)ccc1OC	2.3 nM	9.5 nM				
COC(=O)c1c(C)[nH]c2c1[C@@]13C[C@@H]1CN(C(=O)/C=C/c1ccc(N(C)C)cc1)C3=CC2=O	1.6 nM	12 nM				
COC(=O)c1c(C)[nH]c2c1[C@@]13C[C@@H]1CN(C(=O)/C=C/c1ccc(OC)c(N(C)C)c1)C3=CC2=O	0.92 nM	2.5 nM				
CCc1ccc(/C=C/C(=O)N2C[C@H]3C[C@@]34C2=CC(=O)c2[nH]c(C)c(C(=O)OC)c24)cc1	3.8 nM	51 nM				
COC(=O)c1c(C)[nH]c2c1[C@@]13C[C@@H]1CN(C(=O)c1cc4cc(OC)c(OC)c(OC)c4[nH]1)C3=CC2=O	0.16 nM	0.5 nM				
COC(=O)c1c(C)[nH]c2c1[C@@]13C[C@@H]1CN(C(=O)/C=C/c1ccc(NC(=O)OC(C)(C)C)cc1)C3=CC2=O	0.56 nM	4 nM				
COC(=O)c1c(C)[nH]c2c1[C@@]13C[C@@H]1CN(C(=O)/C=C/c1ccc(OC)c(OCCCN=[N+]=[N-])c1)C3=CC2=O	0.74 nM	2 nM				
COC(=O)c1c(C)[nH]c2c1[C@@]13C[C@@H]1CN(C(=O)/C=C/c1ccc(OCc4ccc(OC)cc4)cc1)C3=CC2=O	0.81 nM	13 nM				
CCCOc1ccc(/C=C/C(=O)N2C[C@H]3C[C@@]34C2=CC(=O)c2[nH]c(C)c(C(=O)OC)c24)cc1	8.3 nM	51 nM				
COC(=O)c1c(C)[nH]c2c1[C@@]13C[C@@H]1CN(C(=O)/C=C/c1ccc(O)cc1)C3=CC2=O	3.5 nM	19 nM				
